# In ChEMBL document CHEMBL1144761, “Bioactive polybrominated diphenyl ethers from the marine sponge Dysidea sp” (J Nat Prod, 2008):
# Active and inactive are the calls of the source. The calls are words filed in the database; no cut-off is given here.
# Tests used:
# Streptomyces [1] = experiment: Antibacterial activity against Streptomyces 85E assessed as bald phenotype at 20 ug/disk after 30 hrs by hyphae formation inhibition assay; type: functional; conditions: read-out: IZ
# In short: (§1)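 Mycelial fragments spread on minimal medium ISP 4 agar to form a lawn; compound-impregnated 6 mm paper disks placed on surface; incubated 30 h at 30 °C. Zone diameter recorded as clear (growth and sporulation inhibited) or bald (substrate hyphae without aerial hyphae); >9 mm counted active. Stocks in DMSO or methanol; solvent negative control, surfactin positive control.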
# Streptomyces [2] = experiment: Antibacterial activity against Streptomyces 85E assessed as bald phenotype at 10 ug/disk after 30 hrs by hyphae formation inhibition assay; type: functional; conditions: read-out: IZ; in short: as §1
# Streptomyces [3] = experiment: Antibacterial activity against Streptomyces 85E assessed as clear zone at 20 ug/disk after 30 hrs by hyphae formation inhibition assay; type: functional; conditions: read-out: IZ; in short: as §1
# Streptomyces [4] = experiment: Antibacterial activity against Streptomyces 85E assessed as bald phenotype at 5 ug/disk after 30 hrs by hyphae formation inhibition assay; type: functional; conditions: read-out: IZ; in short: as §1
# Streptomyces [5] = experiment: Antibacterial activity against Streptomyces 85E assessed as clear zone at 10 ug/disk after 30 hrs by hyphae formation inhibition assay; type: functional; conditions: read-out: IZ; in short: as §1
# MCF7 [6] = experiment: Antiproliferative activity against human MCF7 cells; type: functional, cell-based
# In short: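 MCF-7 cells grown in IMEM with 5% FBS and penicillin/streptomycin at 37 °C, 5% CO2, plated in 96-well plates with compounds in DMSO at five concentrations. After 2 days, glutaraldehyde-fixed, crystal violet-stained, dye solubilised in Triton X-100, A560 minus A405 read. % growth relative to day-0 and DMSO wells; IC50 read graphically from dose–response curve, triplicate.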
# Streptomyces [7] = experiment: Antibacterial activity against Streptomyces 85E assessed as bald phenotype at 2.5 ug/disk after 30 hrs by hyphae formation inhibition assay; type: functional; conditions: read-out: IZ; in short: as §1
# MCF7 [8] = experiment: Cell cycle arrest in human MCF7 cells by accumulation at G1 phase at 10 uM by flow cytometry; type: functional, cell-based
# In short: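 MCF-7 cells, 1 × 10^5 per well, held 2 days in serum-free, antibiotic-free, phenol red-free IMEM to induce G1 arrest. Compound or DMSO added 30 min before FBS to 5% final; serum-free wells as negative controls; U0126 50 µM comparator. After 24 h, cells fixed in ice-cold 80% ethanol, propidium iodide stained, phases measured by flow cytometry; n = 3.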
# Streptomyces [9] = experiment: Antibacterial activity against Streptomyces 85E assessed as clear zone at 5 ug/disk after 30 hrs by hyphae formation inhibition assay; type: functional; conditions: read-out: IZ; in short: as §1
# MCF7 [10] = experiment: Cytotoxicity against human MCF7 cells at >10 uM; type: functional, cell-based
# Streptomyces [11] = experiment: Antibacterial activity against Streptomyces 85E assessed as clear zone at 2.5 ug/disk after 30 hrs by hyphae formation inhibition assay; type: functional; conditions: read-out: IZ; in short: as §1
SMILES,zone of inhibition at 20 µg/disc (Streptomyces [1]) [mm],zone of inhibition at 10 µg/disc (Streptomyces [2]) [mm],zone of inhibition at 20 µg/disc (Streptomyces [3]) [mm],zone of inhibition at 5 µg/disc (Streptomyces [4]) [mm],zone of inhibition at 10 µg/disc (Streptomyces [5]) [mm],IC50 (MCF7 [6]) [µM],zone of inhibition at 2.5 µg/disc (Streptomyces [7]) [mm],Activity (MCF7 [8]),zone of inhibition at 5 µg/disc (Streptomyces [9]) [mm],Activity (MCF7 [10]),zone of inhibition at 2.5 µg/disc (Streptomyces [11]) [mm]
Oc1c(Br)cc(Br)c(Br)c1Oc1ccc(Br)cc1Br,3,2,12,15,12,8.73,13,,,,
Oc1c(Br)cc(Br)cc1Oc1ccc(Br)cc1Br,,13,13,12,,8.9,10,,,,
Oc1cc(Br)cc(Br)c1Oc1ccc(Br)cc1Br,,,20,,17,2.84,,Active,16,Active,13
COc1c(O)c(Oc2ccc(Br)cc2Br)c(Br)c(Br)c1Br,12,12,,11,,8.69,10,,,,
Oc1c(Br)c(Br)c(Br)c(Br)c1Oc1ccc(Br)cc1Br,,,15,12,13,9.48,12,,,,
Oc1c(Br)ccc(Br)c1Oc1ccc(Br)cc1Br,,,14,11,13,6.89,10,,,,
Oc1c(Oc2ccc(Br)cc2Br)ccc(Br)c1Br,,14,13,13,,7.23,10,,,,
Oc1c(Br)c(Br)cc(Br)c1Oc1ccccc1Br,,,20,,18,6.96,,,13,,12
Oc1c(Br)c(Br)cc(Br)c1Oc1ccc(Br)cc1Br,14,13,,11,,7.52,10,,,,
